Consider six molecules from ChEMBL document CHEMBL1933064, “Synthesis and evaluation of potential inhibitors of human and Escherichia coli histidine triad nucleotide binding proteins” (Bioorg Med Chem Lett, 2012).

The nature of assay [1]: Non-competitive inhibition of Escherichia coli HinT using tryptamine 5'-adenosine phosphoramidate as substrate compound pre-incubated for 30 secs prior substrate addition measured for 2 mins by Dixon plot analysis. The method in brief: (§1)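 Phosphoramidase assay on fluorogenic tryptamine 5'-adenosine phosphoramidate (TpAd), ecHinT or hHint1 enzyme. Enzyme pre-incubated with inhibitor 30 s at 25 °C, then substrate added. Hydrolysis followed as fluorescence rise (excitation 280 nm, emission 360 nm) over 2 min. HEPES buffer pH 7.2, 25 °C; Ki derived from rates versus concentration.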

The target in assay [2] is Adenosine 5'-monophosphoramidase HINT1 (Homo sapiens, UniProt P49773). Briefly: Non-competitive inhibition of human HinT1 using tryptamine 5'-adenosine phosphoramidate as substrate compound pre-incubated for 30 secs prior substrate addition measured for 2 mins by Dixon plot analysis. The method in brief:
as §1

The test system of assay [3] is Escherichia coli. The assay is described as follows: Inhibition of HinT in Escherichia coli BW25113 assessed as impaired growth at 100 uM after 40 hrs in presence of D,L-alanine as sole carbon source.
The test system of assay [4] is Escherichia coli. Briefly: Growth inhibition of Escherichia coli BW25113 at 100 uM after 40 hrs in presence of glucose as sole carbon source. Format: functional, organism-based.

Calls of active or inactive are those of the source. The rule behind the calls is not given here.

For the molecule `Cc1cn([C@H]2C[C@H](N)[C@@H](COC(=O)NCCc3c[nH]c4ccccc34)O2)c(=O)[nH]c1=O`, the Ki – broadly, a measure of affinity in units of concentration, obtained from inhibition or displacement – in assay [1] was 122 µM; in assay [2] it was 139 µM. In addition, the inhibition result with Escherichia coli [3] was “Active”. The “growth inhibition (GI)” value in the assay on Escherichia coli [4] is “inactive”.
As for `Nc1ncnc2c1ncn2[C@@H]1O[C@H](COC(=O)CCc2c[nH]c3ccccc23)[C@@H](O)[C@H]1O`, the figures for the Ki in assay [1] and in assay [2] were 375 µM and 400 µM, respectively.
As to `Nc1nc2c(ncn2[C@@H]2O[C@H](COC(=O)NCCc3c[nH]c4ccccc34)[C@@H](O)[C@H]2O)c(=O)[nH]1`, the figures for the inhibition constant Ki in assay [1] and in assay [2] were 42 µM and 34 µM, respectively. Further, in the assay with Escherichia coli [3], the inhibition entry is “Active”. Moreover, the “growth inhibition (GI)” value in the assay with Escherichia coli [4] was “inactive”.
On to `Cc1cn([C@H]2C[C@H](N=[N+]=[N-])[C@@H](COC(=O)NCCc3c[nH]c4ccccc34)O2)c(=O)[nH]c1=O`, for which the Ki in assay [1] was 565 µM; in assay [2] it was 715 µM.
For `Nc1ncnc2c1ncn2[C@@H]1O[C@H](COC(=O)CCCc2c[nH]c3ccccc23)[C@@H](O)[C@H]1O`, in that order: 393 µM and 457 µM.
In the case of `Nc1ncnc2c1ncn2[C@@H]1O[C@H](COC(=O)NCCc2c[nH]c3ccccc23)[C@@H](O)[C@H]1O`, the Ki came out at 73 µM in assay [1] and 103 µM in assay [2]. For the same molecule, the inhibition entry in the assay with Escherichia coli [3] is “Active”. Besides, the “growth inhibition (GI)” value with Escherichia coli [4] was “inactive”.
